Where a SMILES comes first, the peptide text is derived from it. [ ]: non-standard residue; d: D form. ξ: configuration not given here. ξAla(9-anthryl) = NC(Cc1c2ccccc2cc2ccccc12)C(=O)O; Dip = N[C@H](C(=O)O)C(c1ccccc1)c1ccccc1; ξBip = NC(Cc1ccc(-c2ccccc2)cc1)C(=O)O; ξDip = NC(C(=O)O)C(c1ccccc1)c1ccccc1; ξ1Nal = NC(Cc1cccc2ccccc12)C(=O)O; ξ2Nal = NC(Cc1ccc2ccccc2c1)C(=O)O; ξOrn = NCCCC(N)C(=O)O; ξDab = NCCC(N)C(=O)O; ξDap = NCC(N)C(=O)O
Legend:
A20 = assay: Cytotoxicity against mouse A20 lymphoma cells assessed as inhibition of cell proliferation incubated for 4 hrs by MTT assay; assay type: functional, cell-based; conditions: A20, 4 h
Method in brief: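 Murine A20 cells cultured in RPMI-1640 with 2 mM L-glutamine, 1.5 g/L sodium bicarbonate, 4.5 g/L glucose, 10 mM HEPES, 1.0 mM sodium pyruvate, 0.05 mM 2-mercaptoethanol and 10% FBS, without antibiotics, at 37 °C, 5% CO2. IC50 from three or more independent measurements, given as mean ± SD.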

[1] = Cytotoxicity against human MRC5 cells assessed as inhibition of cell proliferation incubated for 4 hrs by MTT assay; assay type: toxicity, cell-based
Method in brief: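 MRC-5 human embryonic lung fibroblasts cultured in MEM with 2 mM L-glutamine and 10% FBS, without antibiotics, at 37 °C in humidified 5% CO2. Cultures were tested for mycoplasma. IC50 from three or more independent measurements, given as mean ± SD.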

[2] = Cytotoxicity against mouse AT84 cells assessed as inhibition of cell proliferation incubated for 4 hrs by MTT assay; assay type: functional, cell-based; conditions: AT84, 4 h
[3] = Stability in pooled and cryopreserved human hepatocytes assessed as half life at 1 uM measured for 90 mins by LC-MS/MS analysis; assay type: ADME, cell-based, Hepatocyte
Method in brief: (§1)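 Pooled cryopreserved rat or human hepatocytes, 0.5 million cells/mL, ~37 °C, peptide at 1 μM initial. Supernatants analysed by LC–MS/MS with peak height referenced to time zero. t1/2 = −0.693/slope of ln concentration vs time. Duplicate experiments. Testosterone, midazolam and 4-methylumbelliferone served as metabolic-competence controls.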

[4] = Stability in pooled and cryopreserved rat hepatocytes assessed as intrinsic clearance measured per 10^6 cells at 1 uM measured for 90 mins by LC-MS/MS analysis; assay type: ADME, cell-based, Hepatocyte; conditions: read-out: CLH
Method in brief: (§2)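 Pooled cryopreserved hepatocytes at 0.5 million cells/mL, incubated at about 37 °C with 1 μM initial peptide. Supernatant after centrifugation analysed by LC–MS/MS (MRM) using a D-Trp7,9,10-substance P internal standard. Peak height was referenced to time zero, and t1/2 = −0.693/slope of ln concentration vs time. Clint = 0.693/t1/2 × Vinc per million cells. Testosterone, midazolam and 4-methylumbelliferone were the positive controls. Duplicates; mean of two experiments.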

[5] = Stability in pooled and cryopreserved rat hepatocytes assessed as half life at 1 uM measured for 90 mins by LC-MS/MS analysis; assay type: ADME, cell-based, Hepatocyte; method in brief: as §1
[6] = Stability in pooled and cryopreserved human hepatocytes assessed as intrinsic clearance measured per 10^6 cells at 1 uM measured for 90 mins by LC-MS/MS analysis; assay type: ADME, cell-based, Hepatocyte; conditions: read-out: CLH; method in brief: as §2

NCCCC[C@H](NC(=O)[C@H](Cc1c[nH]c2ccccc12)NC(=O)[C@H](Cc1c[nH]c2ccccc12)NC(=O)[C@H](CCCCN)NC(=O)[C@H](CCCCN)NC(=O)[C@H](Cc1c[nH]c2ccccc12)NC(=O)[C@H](Cc1c[nH]c2ccccc12)NC(=O)[C@H](CCCCN)NC(=O)[C@@H](N)CCCCN)C(N)=O (H-KKWWKKWWK-NH2)
IC50 (A20): 37.3 µM
IC50 at 4 h [1]: > 357 µM
IC50 [2]: 31 µM

NCCCC[C@H](NC(=O)[C@H](Cc1c[nH]c2ccccc12)NC(=O)C(NC(=O)[C@H](CCCCN)NC(=O)[C@H](CCCCN)NC(=O)[C@H](Cc1c[nH]c2ccccc12)NC(=O)[C@H](Cc1c[nH]c2ccccc12)NC(=O)[C@H](CCCCN)NC(=O)[C@@H](N)CCCCN)C(c1ccccc1)c1ccccc1)C(N)=O (stereo not given in full) (H-KKWWKK[ξDip]WK-NH2)
IC50 (A20): 12.3 µM
IC50 at 4 h [1]: 102 µM
IC50 [2]: 25.3 µM

NCCCC[C@H](NC(=O)[C@H](Cc1c[nH]c2ccccc12)NC(=O)[C@H](Cc1c[nH]c2ccccc12)NC(=O)[C@H](CCCCN)NC(=O)[C@H](CCCCN)NC(=O)[C@@H](NC(=O)[C@H](Cc1c[nH]c2ccccc12)NC(=O)[C@H](CCCCN)NC(=O)[C@@H](N)CCCCN)C(c1ccccc1)c1ccccc1)C(N)=O (H-KKW[Dip]KKWWK-NH2)
IC50 (A20): 134 µM
IC50 at 4 h [1]: > 347 µM
IC50 [2]: 113 µM

NCCCC[C@H](NC(=O)[C@H](Cc1c[nH]c2ccccc12)NC(=O)[C@H](Cc1c[nH]c2ccccc12)NC(=O)[C@H](CCCCN)NC(=O)[C@H](CCCCN)NC(=O)C(Cc1cccc2ccccc12)NC(=O)[C@H](Cc1c[nH]c2ccccc12)NC(=O)[C@H](CCCCN)NC(=O)[C@@H](N)CCCCN)C(N)=O (stereo not given in full) (H-KKW[ξ1Nal]KKWWK-NH2)
IC50 (A20): 24 µM
IC50 at 4 h [1]: 238 µM
IC50 [2]: 26.3 µM

NCCCC[C@H](NC(=O)[C@H](Cc1c[nH]c2ccccc12)NC(=O)[C@H](Cc1c[nH]c2ccccc12)NC(=O)[C@H](CCCCN)NC(=O)[C@H](CCCCN)NC(=O)C(Cc1ccc2ccccc2c1)NC(=O)[C@H](Cc1c[nH]c2ccccc12)NC(=O)[C@H](CCCCN)NC(=O)[C@@H](N)CCCCN)C(N)=O (stereo not given in full) (H-KKW[ξ2Nal]KKWWK-NH2)
IC50 (A20): 26 µM
IC50 at 4 h [1]: 257 µM
IC50 [2]: 29.3 µM

NCCCC[C@H](NC(=O)[C@H](Cc1c[nH]c2ccccc12)NC(=O)[C@H](Cc1c[nH]c2ccccc12)NC(=O)[C@H](CCCCN)NC(=O)[C@H](CCCCN)NC(=O)C(Cc1c2ccccc2cc2ccccc12)NC(=O)[C@H](Cc1c[nH]c2ccccc12)NC(=O)[C@H](CCCCN)NC(=O)[C@@H](N)CCCCN)C(N)=O (stereo not given in full) (H-KKW[ξAla(9-anthryl)]KKWWK-NH2)
IC50 (A20): 9.3 µM
IC50 at 4 h [1]: 40 µM
IC50 [2]: 11 µM

NCCCC[C@H](NC(=O)[C@H](Cc1c[nH]c2ccccc12)NC(=O)[C@H](Cc1c[nH]c2ccccc12)NC(=O)[C@H](CCCCN)NC(=O)[C@H](CCCCN)NC(=O)C(Cc1ccc(-c2ccccc2)cc1)NC(=O)[C@H](Cc1c[nH]c2ccccc12)NC(=O)[C@H](CCCCN)NC(=O)[C@@H](N)CCCCN)C(N)=O (stereo not given in full) (H-KKW[ξBip]KKWWK-NH2)
IC50 (A20): 18.7 µM
IC50 at 4 h [1]: 174 µM
IC50 [2]: 27.3 µM

NCCCC[C@H](NC(=O)[C@H](Cc1c[nH]c2ccccc12)NC(=O)[C@H](Cc1c[nH]c2ccccc12)NC(=O)[C@H](CCCCN)NC(=O)[C@H](CCCCN)NC(=O)C(NC(=O)[C@H](Cc1c[nH]c2ccccc12)NC(=O)[C@H](CCCCN)NC(=O)[C@@H](N)CCCCN)C(c1ccccc1)c1ccccc1)C(N)=O (stereo not given in full) (H-KKW[ξDip]KKWWK-NH2)
IC50 (A20): 25.7 µM
IC50 at 4 h [1]: 287 µM
IC50 [2]: 24.7 µM

NCCCC[C@H](NC(=O)C(NC(=O)[C@H](Cc1c[nH]c2ccccc12)NC(=O)[C@H](CCCCN)NC(=O)[C@H](CCCCN)NC(=O)C(NC(=O)[C@H](Cc1c[nH]c2ccccc12)NC(=O)[C@H](CCCCN)NC(=O)[C@@H](N)CCCCN)C(c1ccccc1)c1ccccc1)C(c1ccccc1)c1ccccc1)C(N)=O (stereo not given in full) (H-KKW[ξDip]KKW[ξDip]K-NH2)
IC50 (A20): 12 µM
IC50 at 4 h [1]: 80 µM
IC50 [2]: 15 µM

NCCCC[C@H](NC(=O)[C@H](Cc1c[nH]c2ccccc12)NC(=O)[C@H](Cc1c[nH]c2ccccc12)NC(=O)[C@H](CCCCN)NC(=O)[C@H](CCCCN)NC(=O)[C@H](Cc1c[nH]c2ccccc12)NC(=O)C(NC(=O)[C@H](CCCCN)NC(=O)[C@@H](N)CCCCN)C(c1ccccc1)c1ccccc1)C(N)=O (stereo not given in full) (H-KK[ξDip]WKKWWK-NH2)
IC50 (A20): 51.7 µM
IC50 at 4 h [1]: 488 µM
IC50 [2]: 36.7 µM

NCCCC[C@H](NC(=O)C(NC(=O)[C@H](Cc1c[nH]c2ccccc12)NC(=O)[C@H](CCCCN)NC(=O)[C@H](CCCCN)NC(=O)[C@H](Cc1c[nH]c2ccccc12)NC(=O)[C@H](Cc1c[nH]c2ccccc12)NC(=O)[C@@H](N)CCCCN)C(c1ccccc1)c1ccccc1)C(N)=O (stereo not given in full) (H-KWWKKW[ξDip]K-NH2)
IC50 (A20): 13.5 µM
IC50 at 4 h [1]: 43.9 µM

NCCCC[C@H](NC(=O)C(NC(=O)[C@H](Cc1c[nH]c2ccccc12)NC(=O)[C@H](CCCCN)NC(=O)[C@H](CCCCN)NC(=O)[C@@H](N)Cc1c[nH]c2ccccc12)C(c1ccccc1)c1ccccc1)C(N)=O (stereo not given in full) (H-WKKW[ξDip]K-NH2)
IC50 (A20): 247 µM
IC50 at 4 h [1]: 460 µM

NCCCC[C@H](NC(=O)C(NC(=O)[C@H](Cc1c[nH]c2ccccc12)NC(=O)[C@H](CCCCN)NC(=O)[C@H](CCCCN)NC(=O)[C@H](Cc1c[nH]c2ccccc12)NC(=O)[C@@H](N)Cc1c[nH]c2ccccc12)C(c1ccccc1)c1ccccc1)C(N)=O (stereo not given in full) (H-WWKKW[ξDip]K-NH2)
IC50 (A20): 20.3 µM
IC50 at 4 h [1]: 53.2 µM

NCCC(N)C(=O)NC(CCN)C(=O)N[C@@H](Cc1c[nH]c2ccccc12)C(=O)NC(C(=O)NC(CCN)C(=O)NC(CCN)C(=O)N[C@@H](Cc1c[nH]c2ccccc12)C(=O)N[C@@H](Cc1c[nH]c2ccccc12)C(=O)NC(CCN)C(N)=O)C(c1ccccc1)c1ccccc1 (stereo not given in full) (H-[ξDab][ξDab]W[ξDip][ξDab][ξDab]WW[ξDab]-NH2)
IC50 (A20): 8.3 µM
IC50 at 4 h [1]: 97.7 µM
IC50 [2]: 14.3 µM

NCC(N)C(=O)NC(CN)C(=O)N[C@@H](Cc1c[nH]c2ccccc12)C(=O)NC(C(=O)NC(CN)C(=O)NC(CN)C(=O)N[C@@H](Cc1c[nH]c2ccccc12)C(=O)N[C@@H](Cc1c[nH]c2ccccc12)C(=O)NC(CN)C(N)=O)C(c1ccccc1)c1ccccc1 (stereo not given in full) (H-[ξDap][ξDap]W[ξDip][ξDap][ξDap]WW[ξDap]-NH2)
IC50 (A20): 67.7 µM
IC50 at 4 h [1]: 516 µM
IC50 [2]: 154 µM

NCCCC(N)C(=O)NC(CCCN)C(=O)N[C@@H](Cc1c[nH]c2ccccc12)C(=O)NC(C(=O)NC(CCCN)C(=O)NC(CCCN)C(=O)N[C@@H](Cc1c[nH]c2ccccc12)C(=O)N[C@@H](Cc1c[nH]c2ccccc12)C(=O)NC(CCCN)C(N)=O)C(c1ccccc1)c1ccccc1 (stereo not given in full) (H-[ξOrn][ξOrn]W[ξDip][ξOrn][ξOrn]WW[ξOrn]-NH2)
IC50 (A20): 21.7 µM
IC50 at 4 h [1]: 323 µM
IC50 [2]: 23 µM

Cc1cc(=O)oc2cc(O)ccc12 [HYMECROMONE]
half-life at 1 µM [3]: 11 min
hepatocyte CLint at 1 µM [4]: 373 µL/min/1e6 cells
half-life at 1 µM [5]: 4 min
hepatocyte CLint at 1 µM [6]: 127 µL/min/1e6 cells

Cc1ncc2n1-c1ccc(Cl)cc1C(c1ccccc1F)=NC2 [MIDAZOLAM]
half-life at 1 µM [3]: > 200 min
hepatocyte CLint at 1 µM [4]: 51 µL/min/1e6 cells
half-life at 1 µM [5]: 27 min
hepatocyte CLint at 1 µM [6]: < 7 µL/min/1e6 cells

C[C@]12CC[C@H]3[C@@H](CCC4=CC(=O)CC[C@@]43C)[C@@H]1CC[C@@H]2O [TESTOSTERONE]
hepatocyte CLint at 1 µM [4]: 811 µL/min/1e6 cells
hepatocyte CLint at 1 µM [6]: 333 µL/min/1e6 cells
